Measurements reported in article PMC4303305 (Biochemistry, 2014).
Like-named read-outs stand apart in the source and are kept apart here.

Experiments:
[1] = Size-exclusion FPLC retention of nitrophorins, mutants and ligand complexes; format: physicochemical, Rhodnius prolixus; details: under any conditions / at any pH
Method in brief: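 Analytical run on Superdex75 at 4 °C in 100 mM sodium acetate, NaCl added to 220 mM total ionic strength. Protein at 1 mM was run at pH 5.0, 5.25, 5.5 and 5.75. Separately, protein from 1 to 0.025 mM was run at pH 5.0. Elution position compared with molecular weight standards.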

[2] = cited from earlier work
[3] = Stopped-flow kinetics of release of NO from the nitrophorins; format: binding, Rhodnius prolixus
Method in brief: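 Stopped-flow measurement of NO release from NO-bound nitrophorins with native or M0-bearing N-termini. Dissociation Kd obtained at pH 5.0 and 7.5 in dilute solution, 5–10 μM protein in 100 mM sodium phosphate buffer.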

## (M0)NP2: recombinant NP2 retaining M0 (N-terminus MDCST...)
[1]
  dimer formation: do not form dimers
[2]; column pH 7.5, measured at pH 8.0 rather than pH 7.5 (footnote a)
  NO Kd (NO dissociation): 0.12 ± 0.01 ^a s^–1
[2]; pH 5.0, ref 17
  NO Kd (NO dissociation): 0.05 ± 0.01 s^–1
[2]; pH 5.0, ref 29
  NO Kd (NO dissociation): 0.049 ± 0.002 s^–1
[2]; pH 7.5
  NO Kd (NO dissociation): 0.161 ± 0.005 s^–1

## NP2(D1A): D1A mutant of NP2, no M0 present
[2]; pH 5.0, ref 29
  NO Kd (NO dissociation): 0.015 ± 0.005 s^–1
[2]; pH 7.5
  NO Kd (NO dissociation): 0.089 ± 0.002 s^–1

## NP2: nitrophorin 2 of Rhodnius prolixus; in b68 named without construct
[3]; pH 5.0
  factor by which having M0 present increased the Kd for the loss of NO: 1.6
[3]; pH 7.5
  factor by which having M0 present increased the Kd for the loss of NO: 1.7
